Data from ChEMBL document CHEMBL5104204, “Synthesis and in vitro anticancer evaluation of novel flavonoid-based amide derivatives as regulators of the PI3K/AKT signal pathway for TNBC treatment” (RSC Med Chem, 2022).
Activity calls are given as the source filed them. No cut-off for these calls is given here.

Key:
A549 = assay: Antitumor activity against human A549 cells assessed as inhibit cell proliferation incubated for 72 hrs by CCK-8 assay; format: functional, cell-based; details: A549, 72 h
How it was run: (§1)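 CCK8 viability readout. Culture media: HCC1937, A549, HeLa and GTL-16 in RPMI 1640; MDA-MB-231, MCF-7 and HepG2 in high-glucose DMEM; all with 10% FBS and penicillin/streptomycin, 37 °C, 5% CO2. 4×10^3–6×10^3 cells/well, 24 h, then compounds in serum-free medium, 72 h at 37 °C. 10% CCK8, 2 h, OD 450/630 nm. Five wells per group; IC50 from inhibition rate; three independent experiments, mean ± SD.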

MDA-MB-231 [1] = assay: Inhibition of PI3K/AKT signalling pathway in human MDA-MB-231 cells assessed as decrease in phosphorylated AKT level at 1 to 10 uM incubated for 48 hrs by western blot analysis; format: cell-based; details: dose 1-10 µM, DDE = dose-dependent effect
How it was run: (§2)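 MDA-MB-231 treated at 1, 5 and 10 μM at 37 °C, then lysed in RIPA/PMSF for 30 min at 0 °C and cleared at 14 000 × g, 4 °C. Protein quantified by BCA; 40 μg resolved by SDS-PAGE and transferred to PVDF. Blocked in 5% skim milk, primary antibody overnight at 4 °C, secondary 2 h at room temperature, chemiluminescent imaging.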

MDA-MB-231 [2] = assay: Induction of cell cycle arrest in human MDA-MB-231 cells assessed as increase in accumulation at G0/G1 phase at 0.88 to 3.52 uM incubated for 48 hrs by flow cytometry; format: functional, cell-based; details: dose 0.88-3.52 µM, DDE = dose-dependent effect
How it was run: (§3)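 Cell cycle of MDA-MB-231 after 48 h exposure: trypsinised and washed in PBS, about 1×10^6 cells/mL. Fixed overnight in pre-cooled 70% ethanol at 4 °C, then resuspended in PBS and filtered through 200-mesh nylon. Flow cytometry with 488 nm excitation gave G0/G1, S and G2/M percentages; n = 3, mean ± SD.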

MDA-MB-231 [3] = assay: Inhibition of cell migration in human MDA-MB-231 cells at 0.88 uM incubated for 12 hrs by scratch wound healing assay; format: functional, cell-based
MCF7 = assay: Antitumor activity against human MCF7 cells assessed as inhibit cell proliferation incubated for 72 hrs by CCK-8 assay; format: functional, cell-based; details: MCF7, 72 h; how it was run: as §1
MDA-MB-231 [4] = assay: Induction of apoptosis in human MDA-MB-231 cells assessed as viable cells at 3.52 uM incubated for 48 hrs AnnexinV/ propidium iodide staining based flow cytometry (Rvb= 99.02%); format: functional; details: read-out: Activity
HepG2 = assay: Antitumor activity against human HepG2 cells assessed as inhibit cell proliferation incubated for 72 hrs by CCK-8 assay; format: functional, cell-based; details: HepG2, 72 h; how it was run: as §1
MDA-MB-231 [5] = assay: Induction of apoptosis in human MDA-MB-231 cells assessed as half-moon, loop and ellipse shaped fragment formation at 0.88 to 3.52 uM incubated for 48 hrs by Hoechst 33258 staining based fluorescence microscopic analysis; format: functional, cell-based; details: dose 0.88-3.52 µM, DDE = dose-dependent effect
How it was run: (§4)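 MDA-MB-231 seeded at 2×10^5–3×10^5 per well and incubated overnight (37 °C, 5% CO2). Exposed to compound for 48 h. Fixed in methanol 30 min, then stained with Hoechst 33258 for 30 min at room temperature in the dark. Nuclear morphology scored by fluorescence microscopy; n = 3, mean ± SD.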

MDA-MB-231 [6] = assay: Induction of apoptosis in human MDA-MB-231 cells assessed as early apoptotic cells at 3.52 uM incubated for 48 hrs AnnexinV/ propidium iodide staining based flow cytometry (Rvb= 0.3%); format: functional
MDA-MB-231 [7] = assay: Induction of apoptosis in human MDA-MB-231 cells assessed as viable cells at 0.88 uM incubated for 48 hrs AnnexinV/ propidium iodide staining based flow cytometry (Rvb= 99.02%); format: functional; details: read-out: Activity
MDA-MB-231 [8] = assay: Induction of apoptosis in human MDA-MB-231 cells assessed as late apoptotic cells at 2.2 uM incubated for 48 hrs AnnexinV/ propidium iodide staining based flow cytometry (Rvb= 0.40%); format: functional
MDA-MB-231 [9] = assay: Inhibition of colony formation in human MDA-MB-231 cells assessed as decrease in size of colony forming cells at 1.76 uM incubated upto 72 hrs by crystal violet staining based assay; format: functional, cell-based; details: TDE = time-dependent effect
How it was run: (§5)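 Colony formation, MDA-MB-231: 800 cells/well, three replicate wells per group, grown 5–7 days at 37 °C, 5% CO2 until 30–50-cell clusters formed. Drug then added for 24, 48 or 72 h. Washed with cold PBS, fixed in 4% paraformaldehyde 30 min, stained with 0.5% crystal violet, imaged, colonies counted; n = 3.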

MDA-MB-231 [10] = assay: Inhibition of PI3K/AKT signalling pathway in human MDA-MB-231 cells assessed as decrease in phosphorylated PI3K level at 1 to 10 uM incubated for 48 hrs by western blot analysis; format: cell-based; details: dose 1-10 µM, DDE = dose-dependent effect; how it was run: as §2
MDA-MB-231 [11] = assay: Induction of cell cycle arrest in human MDA-MB-231 cells assessed as decrease in G2/M phase at 0.88 to 3.52 uM incubated for 48 hrs by flow cytometry; format: functional, cell-based; details: dose 0.88-3.52 µM, DDE = dose-dependent effect; how it was run: as §3
MDA-MB-231 [12] = assay: Inhibition of colony formation in human MDA-MB-231 cells assessed as decrease in number of colony forming cells at 0.44 to 3.52 incubated for 48 hrs by crystal violet staining based assay; format: functional, cell-based; details: DDE = dose-dependent effect; how it was run: as §5
GTL 16 cell line = assay: Antitumor activity against human GTL 16 cell line assessed as inhibit cell proliferation incubated for 72 hrs by CCK-8 assay; format: functional, cell-based; details: GTL 16, 72 h; how it was run: as §1
MDA-MB-231 [13] = assay: Induction of apoptosis in human MDA-MB-231 cells assessed as necrotic cells at 2.2 uM incubated for 48 hrs AnnexinV/ propidium iodide staining based flow cytometry (Rvb= 0.54%); format: functional
MDA-MB-231 [14] = assay: Induction of apoptosis in human MDA-MB-231 cells assessed as viable cells at 7.04 uM incubated for 48 hrs AnnexinV/ propidium iodide staining based flow cytometry (Rvb= 99.02%); format: functional; details: read-out: Activity
MDA-MB-231 [15] = assay: Induction of apoptosis in human MDA-MB-231 cells assessed as necrotic cells at 0.88 uM incubated for 48 hrs AnnexinV/ propidium iodide staining based flow cytometry (Rvb= 0.54%); format: functional
MDA-MB-231 [16] = assay: Induction of apoptosis in human MDA-MB-231 cells assessed as viable cells at 1.76 uM incubated for 48 hrs AnnexinV/ propidium iodide staining based flow cytometry (Rvb= 99.02%); format: functional; details: read-out: Activity
MDA-MB-231 [17] = assay: Inhibition of cell invasion in human MDA-MB-231 cells assessed as decrease in number of cells crossing microporous membrane at 0.88 to 3.52 uM incubated for 48 hrs by crystal violet staining based transwell invasion assay; format: functional; details: dose 0.88-3.52 µM, DDE = dose-dependent effect
How it was run: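 Transwell invasion, MDA-MB-231. Cells in serum-free medium in the upper chamber with compound; complete medium below. 48 h at 37 °C. Methanol fixation 2 h, non-invaded cells swabbed off, 0.5% crystal violet 30 min. Invaded cells photographed and counted; n = 3, mean ± SD.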

MDA-MB-231 [18] = assay: Antitumor activity against human MDA-MB-231 cells assessed as inhibit cell proliferation incubated for 72 hrs by CCK-8 assay; format: functional, cell-based; details: MDA-MB-231, 72 h; how it was run: as §1
MDA-MB-231 [19] = assay: Induction of apoptosis in human MDA-MB-231 cells assessed as increase in apoptotic bodies at 0.88 to 3.52 uM incubated for 48 hrs by Hoechst 33258 staining based fluorescence microscopic analysis; format: functional, cell-based; details: dose 0.88-3.52 µM, DDE = dose-dependent effect; how it was run: as §4

Q: How did the IC50 (A549) turn out when O=C(Nc1cccc(-c2oc3cc(-c4ccc(F)cc4)ccc3c(=O)c2O)c1)c1ccc(Cl)nc1 was run?
A: 3.58 µM

Q: What about the inhibition (MDA-MB-231 [1]) of the same compound?
A: Dde

Q: And the Activity (MDA-MB-231 [2])?
A: Dde

Q: And the inhibition (MDA-MB-231 [3])?
A: Active

Q: What about the IC50 (MCF7) of the same compound?
A: 2.89 µM

Q: And the viability at 3.52 µM (MDA-MB-231 [4])?
A: 12%

Q: And the IC50 (HepG2)?
A: 4.61 µM

Q: And the Activity (MDA-MB-231 [5])?
A: Dde

Q: And the Activity (MDA-MB-231 [6])?
A: 15.04%

Q: What about the viability at 0.88 µM (MDA-MB-231 [7]) of the same compound?
A: 74.3%

Q: What about the Activity (MDA-MB-231 [8]) of the same compound?
A: 61.14%

Q: What about the inhibition (MDA-MB-231 [9]) of the same compound?
A: Tde

Q: What about the inhibition (MDA-MB-231 [10]) of the same compound?
A: Dde

Q: What about the Activity (MDA-MB-231 [11]) of the same compound?
A: Dde

Q: And the inhibition (MDA-MB-231 [12])?
A: Dde

Q: What about the IC50 (GTL 16 cell line) of the same compound?
A: 7.52 µM

Q: And the Activity (MDA-MB-231 [13])?
A: 1.53%

Q: What about the viability at 7.04 µM (MDA-MB-231 [14]) of the same compound?
A: 5.68%

Q: What about the Activity (MDA-MB-231 [15]) of the same compound?
A: 0.63%

Q: What about the viability at 1.76 µM (MDA-MB-231 [16]) of the same compound?
A: 45.8%

Q: What about the inhibition (MDA-MB-231 [17]) of the same compound?
A: Dde

Q: What about the IC50 (MDA-MB-231 [18]) of the same compound?
A: 1.76 µM

Q: And the Activity (MDA-MB-231 [19])?
A: Dde
